Screening data from PubChem.
An excerpt weighted towards active compounds, which were near 2.8% of everything screened.
PAFAH1B3 inh: PAFAH1B3 enzyme inhibitors, primary screen, biochemical, fluorescence polarization, human. recombinant PAFAH1B3, FP-rhodamine probe. inhibition, % at 3.39 µM. 340,000 tested, 0.28% active;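 active = inhibition above the screen-wide average of all tested compounds plus 3 SD, cut at about 25% in these data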;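 also: 0% = enzyme with DMSO only and 100% = wells lacking PAFAH1B3 protein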
mABHD4 FP: ABHD4 inhibitors, primary screen, biochemical, fluorescence polarization, mouse | (Lyso)-N-acylphosphatidylethanolamine lipase (Mus musculus), Q8VD66 | purified mABHD4, FP-Rh probe fluorescence polarization | inhibition, % at 8.92 µM | 370,000 tested, 0.54% active;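 active = inhibition exceeding the mean over every tested compound plus 3 SD, cut at about 30% in these data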;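 also: 0% = plate median of compound wells and 100% = S159A mutant with DMSO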
Target sequence (Q8VD66 whole entry, looked up): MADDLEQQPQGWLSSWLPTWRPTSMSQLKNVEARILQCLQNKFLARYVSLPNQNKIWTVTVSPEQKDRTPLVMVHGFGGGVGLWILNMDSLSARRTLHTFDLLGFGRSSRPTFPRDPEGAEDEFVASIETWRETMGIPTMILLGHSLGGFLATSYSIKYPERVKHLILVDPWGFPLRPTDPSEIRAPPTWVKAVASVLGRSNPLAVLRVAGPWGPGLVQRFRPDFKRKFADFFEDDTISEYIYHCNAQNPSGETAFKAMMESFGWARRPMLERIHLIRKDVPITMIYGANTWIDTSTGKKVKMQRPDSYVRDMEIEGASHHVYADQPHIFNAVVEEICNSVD
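Assay system: mABHD4 protein; medium: HEPES pH 7.0, NaCl, Pluronic buffer; dosing: 8.92 µM, single dose; schedule: 45 min + 60 min at 25 °C; signal: FP readout, ex 525 nm / em 598 nm; read-out: normalized percent inhibition of probe labeling; repeats: single replicate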
pPAFAH FP inh: pPAFAH enzyme inhibitors, primary screen, biochemical, fluorescence polarization, human. Platelet-activating factor acetylhydrolase (Homo sapiens), Q13093. recombinant pPAFAH, FP-rhodamine probe fluorescence polarization. inhibition, % at 3.39 µM. 330,000 tested, 1.5% active;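 active = inhibition above the mean inhibition across the screen plus 3 SD, cut at about 25% in these data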;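 also: inhibitors block binding of the rhodamine activity-based probe so polarization drops; 0% = enzyme with DMSO and 100% = wells lacking pPAFAH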
PAFAH1B2 FP inh: PAFAH1B2 enzyme inhibitors, primary screen, biochemical, fluorescence polarization, human; Platelet-activating factor acetylhydrolase IB subunit alpha2 (Homo sapiens), P68402; inhibition, % at 3.39 µM; recombinant PAFAH1B2, FP-rhodamine activity probe; 340,000 tested, 1.2% active;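 active = inhibition above the mean of all tested compounds plus 3 SD, cut at about 24% in these data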;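 also: 0% = enzyme with DMSO and 100% = wells lacking PAFAH1B2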
Target sequence (P68402 whole entry, looked up): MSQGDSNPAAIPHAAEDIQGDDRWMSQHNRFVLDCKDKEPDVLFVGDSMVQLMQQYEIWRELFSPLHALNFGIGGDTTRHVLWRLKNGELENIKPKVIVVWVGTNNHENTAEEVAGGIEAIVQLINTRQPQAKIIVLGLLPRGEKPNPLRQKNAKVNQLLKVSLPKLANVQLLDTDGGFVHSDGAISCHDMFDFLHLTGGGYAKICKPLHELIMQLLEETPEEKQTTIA
HTRA1 inhibitor: HTRA1 serine protease inhibitors, primary screen, biochemical, fluorescence polarization, HTS | Q92743 | recombinant HTRA1, FP-rhodamine activity-based probe | inhibition, % at 5.96 µM | 340,000 tested, 0.5% active | AID 504803, 2011; in the data active = inhibition above about 36%;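 also: 0% = enzyme with DMSO and 100% = wells lacking enzyme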
PAFAH2 inh: PAFAH2 enzyme inhibitors, primary screen, biochemical, fluorescence polarization, human; AID 492956, 2010; recombinant PAFAH2, FP-rhodamine activity probe; Platelet-activating factor acetylhydrolase 2, cytoplasmic (Homo sapiens), Q99487; 340,000 tested, 0.99% active; inhibition, % at 3.39 µM;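 active = inhibition above the mean over all tested compounds plus 3 SD, cut at about 30% in these data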;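 also: inhibitors block probe labeling of enzyme so polarization drops; 0% = enzyme with DMSO and 100% = wells lacking PAFAH2 protein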
PAFAH2 confirm: PAFAH2 enzyme inhibitors, confirmation, biochemical, fluorescence polarization, human. shares compounds with PAFAH2 inh. recombinant PAFAH2, FP-rhodamine activity probe. inhibition, % at 3.39 µM. 2,300 tested, 65% active. AID 493030, 2011;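 active = mean inhibition over three repeats above a set limit taken from the earlier primary screen, cut at about 30% in these data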;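 also: inhibitor blocks binding of rhodamine activity probe so polarization falls; 0% = enzyme with DMSO and 100% = wells lacking PAFAH2 protein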
The depositor's hits bear a star; . = no result given.

SMILES	PAFAH1B3 inh	mABHD4 FP	pPAFAH FP inh	PAFAH1B2 FP inh	HTRA1 inhibitor	PAFAH2 inh	PAFAH2 confirm
O=C1N2CCc3ccccc3C2CS(=O)(=O)N1Cc1ccc(F)cc1 (stereo unspecified)	.	-5.5	.	.	.	.	.
O=C(O)/C=C/C(=O)NCCNc1ncc(C(F)(F)F)cc1Cl	1.5	1.2	6.1	5.8	2.8	54.4*	38.1*
CC(=O)N1CC=C2C(C#N)=C(N)C(C#N)(C#N)[C@H](c3ccoc3)[C@H]2C1	3.7	15.4	3.0	3.8	8.0	2.2	.
O=C1CSC(=S)N1c1ccc(F)c(Cl)c1	-10.6	7.5	-1.8	-5.4	-15.1	-8.9	.
Cc1cccc(NC(=O)COC(=O)c2ccc3nc(C)c(C)nc3c2)c1	5.3	-8.8	-4.0	1.0	-0.3	71.4*	49.5*
Cc1ccc(NC(=O)COC(=O)c2ccc(Cl)cc2)cc1S(=O)(=O)N(C)C	-3.4	-3.3	10.7	-7.5	-11.5	60.8*	55.9*
CN(Cc1ccccc1)C(=O)OCc1cn(Cc2cc(F)cc(F)c2)nn1	.	7.9	.	.	.	.	.
O=C(COC(=O)c1ccco1)Nc1cc(S(=O)(=O)N2CCCCC2)ccc1Cl	5.2	0.3	0.8	3.3	2.4	54.8*	46.3*
CC(=O)OCCN1C(=O)c2ccc(-c3nc4ccccc4c(=O)o3)cc2C1=O	-1.4	-1.8	2.0	2.1	-2.6	53.4*	45.8*
C=CCCC(=O)N1CCC(C(=O)NC2CCCc3ccccc32)CC1 (stereo unspecified)	.	1.4	.	.	.	.	.
COc1ccc(CCNC(=O)c2c(N)[nH]c(C(=O)c3ccccc3)c2-c2ccc(N(C)C)cc2)cc1	.	8.8	.	.	.	.	.
COc1ccccc1NS(=O)(=O)c1ccc(O)c(C(=O)OCC(=O)c2ccc(Cl)cc2Cl)c1	4.2	8.1	9.8	13.1	-14.5	37.9*	23.1
COc1cc(C(NC(=O)C(F)(F)F)C2CCCC=C2c2ccccc2)cc(OC)c1OC (stereo unspecified)	.	-1.5	.	.	.	.	.
Cc1ccc(CN2CCCCC(NC(=O)c3c(F)cccc3F)C2=O)cc1 (stereo unspecified)	.	0.8	.	.	.	.	.
C[C@@H](N)C(=O)Nc1ccc(Cl)cc1C(=O)c1ccc[nH]1	.	0.5	.	.	.	.	.
CCCCC(=O)c1c(O)c2ccccc2oc1=O	6.3	0.4	11.3	-0.6	-3.5	1.3	.
O=C(COC(=O)c1c(Cl)cccc1Cl)NC1CCCCC1	8.5	-1.1	5.6	4.1	-7.1	8.5	.
COc1cc(OC)cc(C(=O)OCC(=O)Nc2cccc(C(C)=O)c2)c1	5.8	-2.5	1.4	3.8	-9.0	7.1	.
O=C(COC(=O)C12CC3CC(CC(C3)C1)C2)Nc1ncc(Cl)cc1Cl	3.6	8.5	20.5	14.5	5.4	43.4*	25.6
Nc1[nH]c(C(=O)c2ccc(Br)cc2)c(-c2ccc(Br)cc2)c1C(=O)N1CCCCC1	.	-70.7	.	.	.	.	.
CC(=O)c1ccc(NC(=O)COC(=O)c2c[nH]c3ccccc23)cc1	20.9	-4.5	-4.5	-9.9	-20.9	44.7*	29.4
CCC(C)c1ccc(NC(=O)CSc2nnc(-c3cccc(C)c3)n2C)cc1 (stereo unspecified)	.	-4.4	.	.	.	.	.
CC(NC(=O)COC(=O)CC(c1ccccc1)c1ccccc1)c1ccccc1 (stereo unspecified)	1.0	-5.0	6.1	8.8	-22.3	59.4*	47.3*
NC(=O)COc1c(-c2ccc(Br)o2)oc2ccccc2c1=O	0.8	.	1.8	-1.6	9.0	31.1*	4.1
CS(=O)(=O)c1nc(-c2ccc(Br)cc2)cs1	.	-5.5	.	.	.	.	.
SMILES	PAFAH1B3 inh	mABHD4 FP	pPAFAH FP inh	PAFAH1B2 FP inh	HTRA1 inhibitor	PAFAH2 inh	PAFAH2 confirm
COc1ccc(S[C@]2(C(=O)N3CCN(c4ncccn4)CC3)CC(=O)N(c3ccsc3)[C@@H]2c2ccc(OC)cc2)cc1	.	-14.1	.	.	.	.	.
Cc1ccccc1S(=O)(=O)N1C(c2ccc(Cl)c(Cl)c2)CC=C(C(=O)O)C1c1cccc(Br)c1 (stereo unspecified)	.	19.2	.	.	.	.	.
O=C(CSc1nnc(CNC(=O)c2ccccc2F)o1)NCCc1ccccc1	5.9	1.6	-3.9	3.5	-2.6	53.8*	2.1
CCCCCCC/C=C(\C)[C@@H](O)[C@@H](C)C(=O)N1CCC[C@@H]1C(=O)O[C@H](C(=O)O[C@@H](C)C(=O)O)[C@@H](C)CC	.	16.6	.	.	.	.	.
Cc1cccc(NC(=O)CNC(=O)c2ccc(-n3cncn3)c([N+](=O)[O-])c2)c1C	5.0	-0.4	-2.2	-3.6	-2.0	38.3*	-2.9
CCOC(=O)c1c(NC(=O)C2CC(Cl)=CCC2C(=O)O)sc2c1CCCCC2 (stereo unspecified)	18.4	.	14.5	6.7	-21.9	38.4*	27.6
O=C(COC(=O)/C=C/c1ccco1)NC1CCCCC1	4.4	3.0	7.5	0.9	0.1	77.1*	81.7*
Cc1ccc(S(=O)(=O)N2CCC(C(=O)N[C@@H](Cc3ccccc3)C(=O)O)CC2)cc1	3.7	-4.9	2.6	21.7	7.9	-0.8	.
Cc1ccccc1CN(C)C(=O)COC(=O)c1ccc2[nH]c(C)c(C)c2c1	14.3	9.3	0.8	1.4	-11.9	50.5*	30.8*
CC(=O)c1c(C)[nH]c(C(=O)OCC(=O)Nc2ccc(Cl)c(S(=O)(=O)N(C)C)c2)c1C	-0.5	-3.0	-2.5	-3.3	-17.3	71.2*	60.6*
Cc1cccc(-c2cc3nc(-c4ccccc4)cc(=O)n3[nH]2)c1	8.5	0.6	13.9	13.2	-0.3	41.1*	26.3
CCc1sc(/C=C(/C#N)C(N)=S)cc1[N+](=O)[O-]	10.5	17.9	.	12.5	11.0	31.1*	24.6
O=C(OCc1nnc(-c2ccc(Br)cc2)o1)c1ccco1	9.6	-5.6	1.2	0.8	3.5	53.9*	42.1*
CCOC(=O)c1csc(NC(=O)C2CCCN(S(=O)(=O)c3ccc(C)cc3)C2)n1 (stereo unspecified)	.	-13.8	.	.	.	.	.
COc1ccc(-n2c(COc3ccc(Cl)cc3)nnc2SCc2nc3ccccc3[nH]2)cc1	.	-2.5	.	.	.	.	.
O=C(OCCOc1ccccc1F)c1cccc(S(=O)(=O)N2CCOCC2)c1	5.7	3.0	11.7	1.2	8.3	29.7*	17.6
